According to ChEMBL document CHEMBL1144240, “Binding is not enough: flexibility is needed for photocrosslinking of Lck kinase by benzophenone photoligands” (Bioorg Med Chem, 2008):
Activity calls are given as the source filed them. The rule behind the calls is not given here.

Key:
[1] = target: T1, Tyrosine-protein kinase Lck (Homo sapiens, UniProt P06239); experiment: Inhibition of Lck by luciferase based assay
How it was run: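 Lck (prediluted to 46 ng/µl) was mixed with Src substrate peptide (0.25 mM stock) in 50 mM HEPES pH 7.3, 2.5 mM DTT, 0.01% Triton X-100 and 10 mM MgCl2, plus ligand at various concentrations. Reaction was started with 100 µM ATP stock and run 1 h at room temperature. Residual ATP was read by Kinase-Glo Plus luminescence after 10 min. IC50 with 95% CI from sigmoidal fit, n = 2 or 3.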

[2] = target: T1, Tyrosine-protein kinase Lck; experiment: Binding affinity to Lck assessed as photolabeling efficiency by Western blot analysis
How it was run: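 Lck was photocrosslinked with each ligand at 0, 3, 9, 18, 36, 90 and 180 µM. Labeled-band intensities were plotted against probe concentration. EC50 (ligand concentration giving 50% of maximal labeling) and its 95% CI were obtained by sigmoidal dose-response fitting of triplicate trials (n = 3).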
Target sequence in this assay (P06239 whole entry): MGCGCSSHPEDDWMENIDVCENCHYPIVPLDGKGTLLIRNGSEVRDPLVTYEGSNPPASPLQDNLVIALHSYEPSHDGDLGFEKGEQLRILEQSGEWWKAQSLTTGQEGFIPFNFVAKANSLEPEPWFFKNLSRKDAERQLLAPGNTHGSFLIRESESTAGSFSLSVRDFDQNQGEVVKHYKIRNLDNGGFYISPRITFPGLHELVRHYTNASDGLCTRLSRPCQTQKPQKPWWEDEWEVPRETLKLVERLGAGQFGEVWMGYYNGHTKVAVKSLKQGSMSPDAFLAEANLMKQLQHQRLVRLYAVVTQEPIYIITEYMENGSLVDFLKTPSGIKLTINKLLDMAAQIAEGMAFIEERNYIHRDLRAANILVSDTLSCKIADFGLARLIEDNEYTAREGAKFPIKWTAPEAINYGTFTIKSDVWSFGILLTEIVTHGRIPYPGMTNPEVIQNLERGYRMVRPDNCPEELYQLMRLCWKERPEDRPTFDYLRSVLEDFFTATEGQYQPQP

[3] = Chemical stability after 30 mins of UV irradiation by RP-HPLC; type: physicochemical; conditions: read-out: Stability
How it was run: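 Free ligands in buffer solution were irradiated under a UV-A lamp (λmax 350 nm). Aliquots were taken at 0, 10 and 30 min, and intact ligand was quantified by HPLC with UV detection at 280 nm.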

[4] = target: T1, Tyrosine-protein kinase Lck; experiment: Binding affinity to Lck assessed as photolabeling efficiency in presence of ATP-competitive Lck inhibitor by Western blot
Target sequence in this assay (P06239 2-509 limits assumed): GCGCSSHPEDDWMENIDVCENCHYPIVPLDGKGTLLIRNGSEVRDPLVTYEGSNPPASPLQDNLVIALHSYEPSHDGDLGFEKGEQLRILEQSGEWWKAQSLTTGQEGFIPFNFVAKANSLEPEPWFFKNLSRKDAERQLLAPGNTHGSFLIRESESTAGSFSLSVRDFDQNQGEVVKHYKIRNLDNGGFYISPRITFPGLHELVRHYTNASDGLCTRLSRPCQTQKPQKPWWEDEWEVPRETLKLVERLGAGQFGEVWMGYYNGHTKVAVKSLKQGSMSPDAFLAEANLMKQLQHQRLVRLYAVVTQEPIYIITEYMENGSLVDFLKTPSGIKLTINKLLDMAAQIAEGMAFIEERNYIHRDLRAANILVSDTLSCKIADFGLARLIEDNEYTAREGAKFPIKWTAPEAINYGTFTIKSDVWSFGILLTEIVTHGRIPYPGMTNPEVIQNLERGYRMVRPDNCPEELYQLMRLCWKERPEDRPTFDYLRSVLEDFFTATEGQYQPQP

Structure (SMILES) | IC50 [1] [µM] | EC50 [2] [µM] | remaining at 0.5 h [3] [%] | Activity [4] | Activity [1]
Nc1ncnc2c1ncn2CC(=O)N(CCNC(=O)[C@H]1CCCN1C(=O)[C@H](Cc1ccc(C(=O)c2ccccc2)cc1)NC(=O)CCCNC(=O)CCCC[C@@H]1SC[C@@H]2NC(=O)N[C@@H]21)CC(=O)NCC(=O)O | 50 | > 150 | 70 | – | –
Nc1ncnc2c1ncn2CC(=O)N(CCNC(=O)[C@@H](CO)NC(=O)[C@H](Cc1ccc(C(=O)c2ccccc2)cc1)NC(=O)CCCNC(=O)CCCC[C@@H]1SC[C@@H]2NC(=O)N[C@@H]21)CC(=O)NCC(=O)O | 50 | 23.3 | 70 | inactive | –
Nc1ncnc2c1ncn2CC(=O)N(CCNC(=O)[C@@H](CCC(=O)O)NC(=O)[C@H](Cc1ccc(C(=O)c2ccccc2)cc1)NC(=O)CCCNC(=O)CCCC[C@@H]1SC[C@@H]2NC(=O)N[C@@H]21)CC(=O)NCC(=O)O | – | 18.4 | 70 | inactive | inactive
Nc1ncnc2c1ncn2CC(=O)N(CCNC(=O)[C@H]1CCCCN1C(=O)[C@H](Cc1ccc(C(=O)c2ccccc2)cc1)NC(=O)CCCNC(=O)CCCC[C@@H]1SC[C@@H]2NC(=O)N[C@@H]21)CC(=O)NCC(=O)O | – | > 150 | 70 | – | inactive
Nc1ncnc2c1ncn2CC(=O)N(CCNC(=O)CCCNC(=O)[C@H](Cc1ccc(C(=O)c2ccccc2)cc1)NC(=O)CCCNC(=O)CCCC[C@@H]1SC[C@@H]2NC(=O)N[C@@H]21)CC(=O)NCC(=O)O | – | 4.4 | 70 | inactive | inactive
Nc1ncnc2c1ncn2CC(=O)N(CCNC(=O)CNC(=O)[C@H](Cc1ccc(C(=O)c2ccccc2)cc1)NC(=O)CCCNC(=O)CCCC[C@@H]1SC[C@@H]2NC(=O)N[C@@H]21)CC(=O)NCC(=O)O | – | 14.4 | 70 | inactive | inactive
